In PMC6792223 (Chemistry of Materials, 2019):

Experiments:
[1] = Optical appearance of the hydrogels; format: physicochemical; conditions: 10 mM gelator, gelation by GdL acidification overnight; visual
Procedure, shortened: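 Gelators at 10 mM in PBS (pH 7.4) were dissolved with 0.5 M NaOH (to pH 9), either singly or mixed at 100/0, 80/20, 50/50, 20/80 and 0/100 molar % (10 mM total). Solutions were shaken with GdL (4 mg per vial) until dissolved, then left overnight to gel.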

[2] = aqueous; cited from earlier work
[3] = test system: Human-adipose-derived stem cells (hADSCs); test: Live/dead assay of cells cultured on the hydrogels; format: cell-based; conditions: 4 days in culture, live/dead staining
Procedure, shortened: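 GdL-formed gels at 1:0, 4:1, 1:1, 1:4 and 0:1 PA-E3/DBS-COOH were cross-linked with 50 mM CaCl2 and PBS-washed to pH 7. hADSCs were seeded at 5000 cells/mL and cultured 4 days at 37 °C, 5% CO2, with tissue-culture plastic as reference. Stained 30 min with calcein AM (live, green) and ethidium homodimer-1 (dead, red); imaged by confocal microscopy.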

[4] = target: proteinase K (Parengyodontium album, UniProt P06873); test: Hydrogel weight loss in proteinase K solution or PBS; format: in vitro ADME; conditions: PBS 1× without enzyme, 37 °C, 22 days
Procedure, shortened: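 Gels (10 mM PA-E3, 10 mM DBS-COOH, or 5 mM/5 mM mixture) formed by GdL acidification, soaked 1 h in PBS, then incubated at 37 °C in proteinase K (5 mg/mL in PBS) or PBS 1× alone; solutions renewed after each weighing at intervals up to 22 days; weight loss = (Wf – Wi)/Wi × 100 versus initial weight.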

Sequence of proteinase K (P06873 106-384, species assumed): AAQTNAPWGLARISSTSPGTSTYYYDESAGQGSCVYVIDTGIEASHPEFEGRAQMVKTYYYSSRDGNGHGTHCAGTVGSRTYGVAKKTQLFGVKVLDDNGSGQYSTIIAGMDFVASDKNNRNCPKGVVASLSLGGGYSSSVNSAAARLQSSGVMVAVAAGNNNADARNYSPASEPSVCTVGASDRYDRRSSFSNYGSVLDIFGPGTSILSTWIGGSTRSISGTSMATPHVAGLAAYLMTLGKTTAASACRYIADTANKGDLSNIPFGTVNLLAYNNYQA

Compound | Optical appearance of hydrogel (transparency) [1] | pKa of the terminal carboxylic acid [2] | Live cell coverage of hydrogel ([3]; confocal imaging) | Cell viability on hydrogel compared with PA-E3 hydrogels ([3]; qualitative comparison) | Weight ratio of hydrogel in PBS [4]
O=C(O)c1ccc([C@@H]2OC[C@@H]3O[C@H](c4ccc(C(=O)O)cc4)O[C@H]([C@H](O)CO)[C@@H]3O2)cc1 [DBS-COOH] | translucent | 4–5 | fully covered with live cells | more viable | 
CH3-(CH2)14-CONH-VVVAAAEEE-CONH2 [PA-E3] | optically transparent | 4–5 |  |  | remained constant
